The record followed here is ChEMBL document CHEMBL1158336, “Synthesis, antitubercular activity and docking study of novel cyclic azole substituted diphenyl ether derivatives” (2009).

Converted amounts (≈) assume the structure as drawn.

The MIC is the smallest concentration in the dilution series that meets the test's criterion for growth inhibition. Lower therefore signals inhibition by little substance.

The subject of one experiment is Mycobacterium tuberculosis. The experiment in a line: Antimycobacterial activity against Mycobacterium tuberculosis H37Rv at 1 ug/ml after 6 weeks. In kind it is functional. Put shortly:
(§1)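 Lowenstein–Jensen slope method. Compounds dissolved in DMSO, diluted in DMSO, and an aliquot mixed into L.J. medium at 0.8 mL per 7.2 mL. Slopes set and sterilised at 75–80 °C for 3 days. M. tuberculosis H37Rv suspended with glass beads in sterile water and inoculated by 3 mm nichrome loop. DMSO-only and compound-free media served as controls.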
In the case of `S=c1[nH]nc(-c2ccc(Oc3ccccc3)cc2)o1`, the Activity was found to be 100%.
Still for that read-out and setting: for `c1ccc(Oc2cccc(-c3nc(-c4ccccc4)co3)c2)cc1` the value was 100%; for `COc1ccc(-c2coc(-c3cccc(Oc4ccccc4)c3)n2)cc1`, 100%.
In turn, `S=c1[nH]nc(-c2cccc(Oc3ccccc3)c2)n1-c1ccccc1` displayed an Activity of 100%.
The compound `Clc1ccc(-c2coc(-c3cccc(Oc4ccccc4)c3)n2)cc1` showed an Activity of 100%.
Turning to `O=C(c1ccccc1)N1N=C(c2ccccn2)CC1c1ccc(Oc2ccccc2)cc1` (centres undefined), the Activity turned out to be 100%.
Still for that read-out and setting: for `S=c1[nH]nc(-c2ccccc2Oc2ccccc2)o1` the value was 100%.
With `S=c1[nH]nc(-c2cccc(Oc3ccccc3)c2)o1`, the Activity worked out at 100%.
On the same count and under the same terms, the value for `S=c1[nH]nc(-c2ccc(Oc3ccccc3)cc2)n1-c1ccccc1` was 100%.
Same read-out and setting: for `S=c1[nH]nc(-c2ccccc2Oc2ccccc2)n1-c1ccccc1` the value was 100%; for `Oc1cc(Cl)ccc1Oc1ccc(Cl)cc1Cl` [TRICLOSAN], 100%.

Another experiment relates to Mycobacterium tuberculosis. The experiment in a line: Antimycobacterial activity against Mycobacterium tuberculosis H37Rv after 6 weeks. In kind it is functional. Put shortly: as §1
`NNC(=O)c1ccncc1` [ISONIAZID] had an MIC of 0.01 µg/mL (≈ 0.0729 µM).
Still for that read-out and setting: for `CO[C@H]1/C=C/O[C@@]2(C)Oc3c(C)c(O)c4c(O)c(c(/C=N/N5CCN(C)CC5)c(O)c4c3C2=O)NC(=O)/C(C)=C\C=C\[C@H](C)[C@H](O)[C@@H](C)[C@@H](O)[C@@H](C)[C@H](OC(C)=O)[C@@H]1C` [RIFAMPIN] the value was 0.06 µg/mL (≈ 0.0729 µM); for `Oc1cc(Cl)ccc1Oc1ccc(Cl)cc1Cl` [TRICLOSAN], 5 µg/mL (≈ 17.3 µM).
